Test results from ChEMBL document CHEMBL4373735, “N-alkyl-hydroxybenzoyl anilide hydroxamates as dual inhibitors of HDAC and HSP90, downregulating IFN-γ induced PD-L1 expression” (Eur J Med Chem, 2020).

Experiments:
Histone deacetylase 1 = Histone deacetylase 1 (Homo sapiens, UniProt Q13547); assay: Inhibition of HDAC1 (unknown origin)
cells = format: ADME, cell-based; details: Homo sapiens, SC9
A549 = assay: Antiproliferative activity against human A549 cells assessed as cell growth inhibition after 48 hrs by sulforhodamine B assay; format: functional
Procedure, shortened: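 Cells seeded at 5000/well overnight; baseline plate fixed with 10% TCA at time of compound addition (T0). Treated with DMSO or graded doses for 48 h, fixed with 10% TCA, stained with 0.4% (w/v) SRB in 1% acetic acid, washed with 1% acetic acid, dye solubilised in 10 mM Trizma base, absorbance at 515 nm. GI50 from T0-corrected growth; at least three independent experiments, SD reported.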

HCT-116 = assay: cells; format: functional; details: Homo sapiens, HCT-116, 48 h
NCI-H1975 = assay: cells; format: functional; details: Homo sapiens, NCI-H1975, 48 h
Histone deacetylase = format: cell-based, Homo sapiens; details: hela
[1] = target: Heat shock protein HSP 90-alpha (Homo sapiens, UniProt P07900); assay: Inhibition of FITC-geldanamycin binding to recombinant human full-length C-terminal His-tagged HSP90alpha expressed in Escherichia coli after 3 hrs by fluorescence polarization assay
Homo sapiens = organism: Homo sapiens; assay: Selectivity ratio of IC50 for HDAC1 (unknown origin) to IC50 for HDAC6 (unknown origin)

Chain of Histone deacetylase 1 (Q13547 whole entry): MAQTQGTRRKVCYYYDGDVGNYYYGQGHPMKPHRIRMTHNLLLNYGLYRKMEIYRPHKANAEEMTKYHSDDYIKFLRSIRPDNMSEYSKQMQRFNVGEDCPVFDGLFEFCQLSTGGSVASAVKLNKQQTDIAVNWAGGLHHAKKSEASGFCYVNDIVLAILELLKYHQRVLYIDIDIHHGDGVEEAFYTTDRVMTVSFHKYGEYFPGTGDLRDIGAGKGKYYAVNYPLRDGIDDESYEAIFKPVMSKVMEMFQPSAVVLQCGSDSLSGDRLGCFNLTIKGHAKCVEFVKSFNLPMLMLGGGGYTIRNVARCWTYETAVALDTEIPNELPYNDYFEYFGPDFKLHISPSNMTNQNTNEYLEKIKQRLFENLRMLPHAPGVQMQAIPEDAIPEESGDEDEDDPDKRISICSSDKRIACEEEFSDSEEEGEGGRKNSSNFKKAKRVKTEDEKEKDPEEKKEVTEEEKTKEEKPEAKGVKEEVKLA

| SMILES | IC50 (Histone deacetylase 1) [µM] | IC50 (cells) [µM] | GI50 (A549; Homo sapiens, A549, 48 h) [µM] | GI50 (HCT-116) [µM] | GI50 (NCI-H1975) [µM] | IC50 (Histone deacetylase) [µM] | IC50 [1] [µM] | Ratio IC50 (Homo sapiens) | GI50 (A549) [µM] |
| --- | --- | --- | --- | --- | --- | --- | --- | --- | --- |
| O=C(CCCCC[C@@H](NC(=O)c1ccccc1)C(=O)Nc1ccccc1)NO | 0.0121 | 0.073 |  |  |  |  |  |  |  |
| CC(C)c1cc(C(=O)N(C)c2ccc(NC(=O)CCCCCCCCC(=O)NO)cc2)c(O)cc1O |  |  | 1.08 | 0.59 | 0.21 | 0.672 |  |  |  |
| C=CCNC1=C2C[C@@H](C)C[C@H](OC)[C@H](O)[C@@H](C)/C=C(\C)[C@H](OC(N)=O)[C@@H](OC)/C=C\C=C(/C)C(=O)NC(=CC1=O)C2=O (stereo in doubt) [TANESPIMYCIN] |  |  | 0.0075 | 0.34 | 0.16 | > 1 |  |  |  |
| CC(C)c1cc(C(=O)Nc2ccccc2NC(=O)CCCCCCC(=O)NO)c(O)cc1O |  |  | > 10 | 4.92 | > 10 | > 1 | > 1 |  |  |
| CC(C)c1cc(C(=O)N(C)c2cccc(NC(=O)CCCCCCC(=O)NO)c2)c(O)cc1O |  |  | 2.3 | 1.17 | 1.66 | 0.211 | 0.302 |  |  |
| CC(C)c1cc(C(=O)Nc2cccc(NC(=O)CCCCCCC(=O)NO)c2)c(O)cc1O |  |  | > 10 | 6.23 | > 10 | 0.105 | > 1 |  |  |
| CC(C)c1cc(C(=O)N(C)c2ccc(NC(=O)CCCCCC(=O)NO)cc2)c(O)cc1O |  |  | 2.83 | 3.78 | 0.69 | 0.391 | 0.169 |  |  |
| O=C(CCCCC[C@@H](NC(=O)c1ccccc1)C(=O)Nc1ccc2ncccc2c1)NO | 0.0035 | 0.09 |  |  |  |  |  |  |  |
| CCN(C(=O)c1cc(C(C)C)c(O)cc1O)c1ccc(NC(=O)CCCCCCC(=O)NO)cc1 |  |  | 5.63 | 3.56 | 1.38 | 0.462 | 0.186 |  |  |
| CCN(C(=O)c1cc(C(C)C)c(O)cc1O)c1cccc(NC(=O)CCCCCCC(=O)NO)c1 |  |  | 1.59 | 1.12 | 0.94 | 0.126 | 0.146 |  |  |
| CC(C)c1cc(C(=O)N(c2ccc(NC(=O)CCCCCCC(=O)NO)cc2)C(C)C)c(O)cc1O |  |  | > 10 | > 10 | > 10 | > 1 | > 1 |  |  |
| O=C(CCCCCCC(=O)Nc1ccc(-c2cn(Cc3ccc(F)cc3)nn2)cc1)NO |  |  |  |  |  |  |  | 51 |  |
| CC(C)c1cc(C(=O)Nc2ccc(NC(=O)CCCCCCC(=O)NO)cc2)c(O)cc1O |  |  | > 10 | 5.43 | > 10 | 0.415 | > 1 |  |  |
| O=C(CCCCCCC(=O)Nc1ccccc1)NO [VORINOSTAT] |  |  |  |  |  |  | > 0.5 |  | 1.02 |
